# Source: ChEMBL document CHEMBL3351523 (Bioorg Med Chem, 2014)
# System: not listed separately
# Assay: Cytotoxicity against mock-infected MDBK cells after 48 to 96 hrs by MTT assay
# Format: cell-based, Bos taurus
# Conditions: cattle
# In short: (§1)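 Mock-infected MDBK (6 × 10^5 cells/mL; MEM-E, 10% horse serum, 1 mM pyruvate) or BHK (1 × 10^6 cells/mL; MEM-E, 10% FBS) cells were incubated at 37 °C, 5% CO2 with serial dilutions from 100 µM, 1:5. Viability by MTT after 48–96 h. CC50 from linear regression against untreated controls.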
row,SMILES,CC50 [µM]
1,FC(F)(F)c1ccc2c(c1)nc(-c1ccccc1)n2C[C@@H]1CCCN2CCCC[C@H]12,35
2,Fc1cccc(F)c1-c1nc2cc(C(F)(F)F)ccc2n1C[C@@H]1CCCN2CCCC[C@H]12,36
3,COc1ccc(-c2nc3cc(C(F)(F)F)ccc3n2C[C@@H]2CCCN3CCCC[C@H]23)cc1,> 100
4,CCCCn1c(-c2ccc(OC)cc2)nc2cc(C(F)(F)F)ccc21,22
5,COCCn1c(-c2ccc(OC)cc2)nc2cc(C(F)(F)F)ccc21,> 100
6,CC(CC(=O)O)n1c(-c2ccccc2)nc2ccccc21 (centres undefined),> 100

# System: Human alphaherpesvirus 1
# Assay: Antiviral activity against HSV1 infected in african green monkey Vero 76 cells assessed as reduction in plaque number after 3 days by plaque reduction assay
# Format: functional, organism-based
# Conditions: Human alphaherpesvirus 1, Vero, 72 h
row,SMILES,EC50 [µM]
1,FC(F)(F)c1ccc2c(c1)nc(-c1ccccc1)n2C[C@@H]1CCCN2CCCC[C@H]12,> 100
2,Fc1cccc(F)c1-c1nc2cc(C(F)(F)F)ccc2n1C[C@@H]1CCCN2CCCC[C@H]12,> 100
3,COc1ccc(-c2nc3cc(C(F)(F)F)ccc3n2C[C@@H]2CCCN3CCCC[C@H]23)cc1,> 100
4,CCCCn1c(-c2ccc(OC)cc2)nc2cc(C(F)(F)F)ccc21,> 100
5,COCCn1c(-c2ccc(OC)cc2)nc2cc(C(F)(F)F)ccc21,> 100
6,CC(CC(=O)O)n1c(-c2ccccc2)nc2ccccc21 (centres undefined),> 100

# System: not listed separately
# Assay: Cytotoxicity against mock-infected BHK21 cells after 48 to 96 hrs by MTT assay
# Format: functional
# Conditions: Mesocricetus auratus, BHK-21
# In short: as §1
row,SMILES,CC50 [µM]
1,FC(F)(F)c1ccc2c(c1)nc(-c1ccccc1)n2C[C@@H]1CCCN2CCCC[C@H]12,75
2,Fc1cccc(F)c1-c1nc2cc(C(F)(F)F)ccc2n1C[C@@H]1CCCN2CCCC[C@H]12,18
3,COc1ccc(-c2nc3cc(C(F)(F)F)ccc3n2C[C@@H]2CCCN3CCCC[C@H]23)cc1,65
4,CCCCn1c(-c2ccc(OC)cc2)nc2cc(C(F)(F)F)ccc21,35
5,COCCn1c(-c2ccc(OC)cc2)nc2cc(C(F)(F)F)ccc21,> 100
6,CC(CC(=O)O)n1c(-c2ccccc2)nc2ccccc21 (centres undefined),> 100

# System: Reovirus sp.
# Assay: Antiviral activity against Reovirus type-1 infected in BHK21 cells assessed as inhibition of virus-induced cytopathogenicity after 3 to 4 days by MTT assay
# Format: functional, organism-based
# Conditions: BHK-21
row,SMILES,EC50 [µM]
1,FC(F)(F)c1ccc2c(c1)nc(-c1ccccc1)n2C[C@@H]1CCCN2CCCC[C@H]12,> 100
2,Fc1cccc(F)c1-c1nc2cc(C(F)(F)F)ccc2n1C[C@@H]1CCCN2CCCC[C@H]12,> 100
3,COc1ccc(-c2nc3cc(C(F)(F)F)ccc3n2C[C@@H]2CCCN3CCCC[C@H]23)cc1,27
4,CCCCn1c(-c2ccc(OC)cc2)nc2cc(C(F)(F)F)ccc21,> 100
5,COCCn1c(-c2ccc(OC)cc2)nc2cc(C(F)(F)F)ccc21,> 100
6,CC(CC(=O)O)n1c(-c2ccccc2)nc2ccccc21 (centres undefined),> 100

# System: Coxsackievirus B5
# Assay: Antiviral activity against Coxsackievirus B5 infected in african green monkey Vero 76 cells assessed as reduction in plaque number after 3 days by plaque reduction assay
# Format: functional, organism-based
# Conditions: Enterovirus B, 72 h
row,SMILES,EC50 [µM]
1,FC(F)(F)c1ccc2c(c1)nc(-c1ccccc1)n2C[C@@H]1CCCN2CCCC[C@H]12,> 100
2,Fc1cccc(F)c1-c1nc2cc(C(F)(F)F)ccc2n1C[C@@H]1CCCN2CCCC[C@H]12,> 100
3,COc1ccc(-c2nc3cc(C(F)(F)F)ccc3n2C[C@@H]2CCCN3CCCC[C@H]23)cc1,> 100
4,CCCCn1c(-c2ccc(OC)cc2)nc2cc(C(F)(F)F)ccc21,> 100
5,COCCn1c(-c2ccc(OC)cc2)nc2cc(C(F)(F)F)ccc21,> 100
6,CC(CC(=O)O)n1c(-c2ccccc2)nc2ccccc21 (centres undefined),> 100

# System: Vaccinia virus
# Assay: Antiviral activity against Vaccinia Virus infected in african green monkey Vero 76 cells assessed as reduction in plaque number after 3 days by plaque reduction assay
# Format: functional, organism-based
# Conditions: Orthopoxvirus vaccinia, 72 h
row,SMILES,EC50 [µM]
1,FC(F)(F)c1ccc2c(c1)nc(-c1ccccc1)n2C[C@@H]1CCCN2CCCC[C@H]12,> 100
2,Fc1cccc(F)c1-c1nc2cc(C(F)(F)F)ccc2n1C[C@@H]1CCCN2CCCC[C@H]12,> 100
3,COc1ccc(-c2nc3cc(C(F)(F)F)ccc3n2C[C@@H]2CCCN3CCCC[C@H]23)cc1,> 100
4,CCCCn1c(-c2ccc(OC)cc2)nc2cc(C(F)(F)F)ccc21,> 100
5,COCCn1c(-c2ccc(OC)cc2)nc2cc(C(F)(F)F)ccc21,> 100
6,CC(CC(=O)O)n1c(-c2ccccc2)nc2ccccc21 (centres undefined),> 100

# System: Respiratory syncytial virus
# Assay: Antiviral activity against Respiratory syncytial virus infected in african green monkey Vero 76 cells assessed as reduction in plaque number after 5 days by plaque reduction assay
# Format: functional, organism-based
# Conditions: human respiratory syncytial virus, 120 h
row,SMILES,EC50 [µM]
1,FC(F)(F)c1ccc2c(c1)nc(-c1ccccc1)n2C[C@@H]1CCCN2CCCC[C@H]12,> 100
2,Fc1cccc(F)c1-c1nc2cc(C(F)(F)F)ccc2n1C[C@@H]1CCCN2CCCC[C@H]12,> 100
3,COc1ccc(-c2nc3cc(C(F)(F)F)ccc3n2C[C@@H]2CCCN3CCCC[C@H]23)cc1,> 100
4,CCCCn1c(-c2ccc(OC)cc2)nc2cc(C(F)(F)F)ccc21,> 100
5,COCCn1c(-c2ccc(OC)cc2)nc2cc(C(F)(F)F)ccc21,> 100
6,CC(CC(=O)O)n1c(-c2ccccc2)nc2ccccc21 (centres undefined),> 100

# System: Yellow fever virus
# Assay: Antiviral activity against Yellow fever virus infected in BHK21 cells assessed as inhibition of virus-induced cytopathogenicity after 3 to 4 days by MTT assay
# Format: functional, organism-based
# Conditions: BHK-21
row,SMILES,EC50 [µM]
1,FC(F)(F)c1ccc2c(c1)nc(-c1ccccc1)n2C[C@@H]1CCCN2CCCC[C@H]12,> 100
2,Fc1cccc(F)c1-c1nc2cc(C(F)(F)F)ccc2n1C[C@@H]1CCCN2CCCC[C@H]12,> 100
3,COc1ccc(-c2nc3cc(C(F)(F)F)ccc3n2C[C@@H]2CCCN3CCCC[C@H]23)cc1,> 100
4,CCCCn1c(-c2ccc(OC)cc2)nc2cc(C(F)(F)F)ccc21,> 100
5,COCCn1c(-c2ccc(OC)cc2)nc2cc(C(F)(F)F)ccc21,> 100
6,CC(CC(=O)O)n1c(-c2ccccc2)nc2ccccc21 (centres undefined),> 100

# System: Poliovirus 1
# Assay: Antiviral activity against Poliovirus type 1 Sabin strain infected in african green monkey Vero 76 cells assessed as reduction in plaque number after 2 days by plaque reduction assay
# Format: functional, organism-based
# Conditions: Enterovirus C, 48 h
row,SMILES,EC50 [µM]
1,FC(F)(F)c1ccc2c(c1)nc(-c1ccccc1)n2C[C@@H]1CCCN2CCCC[C@H]12,> 100
2,Fc1cccc(F)c1-c1nc2cc(C(F)(F)F)ccc2n1C[C@@H]1CCCN2CCCC[C@H]12,60
3,COc1ccc(-c2nc3cc(C(F)(F)F)ccc3n2C[C@@H]2CCCN3CCCC[C@H]23)cc1,> 100
4,CCCCn1c(-c2ccc(OC)cc2)nc2cc(C(F)(F)F)ccc21,25
5,COCCn1c(-c2ccc(OC)cc2)nc2cc(C(F)(F)F)ccc21,> 100
6,CC(CC(=O)O)n1c(-c2ccccc2)nc2ccccc21 (centres undefined),> 100

# System: Vesicular stomatitis virus
# Assay: Antiviral activity against Vesicular stomatitis virus infected in african green monkey Vero 76 cells assessed as reduction in plaque number after 2 days by plaque reduction assay
# Format: functional, organism-based
# Conditions: 48 h
row,SMILES,EC50 [µM]
1,FC(F)(F)c1ccc2c(c1)nc(-c1ccccc1)n2C[C@@H]1CCCN2CCCC[C@H]12,> 100
2,Fc1cccc(F)c1-c1nc2cc(C(F)(F)F)ccc2n1C[C@@H]1CCCN2CCCC[C@H]12,> 100
3,COc1ccc(-c2nc3cc(C(F)(F)F)ccc3n2C[C@@H]2CCCN3CCCC[C@H]23)cc1,> 100
4,CCCCn1c(-c2ccc(OC)cc2)nc2cc(C(F)(F)F)ccc21,> 100
5,COCCn1c(-c2ccc(OC)cc2)nc2cc(C(F)(F)F)ccc21,> 100
6,CC(CC(=O)O)n1c(-c2ccccc2)nc2ccccc21 (centres undefined),> 100

# System: not listed separately
# Assay: Cytotoxicity against mock-infected human MT4 cells after 96 hrs by MTT assay
# Format: cell-based
# Conditions: not given
# In short: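 Exponentially growing MT-4 cells were seeded at 1 × 10^5 cells/mL in RPMI-1640 with 10% FBS and held at 37 °C, 5% CO2 with serial compound dilutions. Viability was read by MTT after 96 h. CC50 from linear regression against untreated controls.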
row,SMILES,CC50 at 96 h [µM]
1,FC(F)(F)c1ccc2c(c1)nc(-c1ccccc1)n2C[C@@H]1CCCN2CCCC[C@H]12,46
2,Fc1cccc(F)c1-c1nc2cc(C(F)(F)F)ccc2n1C[C@@H]1CCCN2CCCC[C@H]12,57
3,COc1ccc(-c2nc3cc(C(F)(F)F)ccc3n2C[C@@H]2CCCN3CCCC[C@H]23)cc1,25
4,CCCCn1c(-c2ccc(OC)cc2)nc2cc(C(F)(F)F)ccc21,> 100
5,COCCn1c(-c2ccc(OC)cc2)nc2cc(C(F)(F)F)ccc21,80
6,CC(CC(=O)O)n1c(-c2ccccc2)nc2ccccc21 (centres undefined),> 100

# System: Bovine viral diarrhea virus 1
# Assay: Antiviral activity against Bovine viral diarrhea virus infected in MDBK cells assessed as inhibition of virus-induced cytopathogenicity after 3 to 4 days by MTT assay
# Format: functional, organism-based
# Conditions: Bovine viral diarrhea virus isolates and strains
row,SMILES,EC50 [µM]
1,FC(F)(F)c1ccc2c(c1)nc(-c1ccccc1)n2C[C@@H]1CCCN2CCCC[C@H]12,> 100
2,Fc1cccc(F)c1-c1nc2cc(C(F)(F)F)ccc2n1C[C@@H]1CCCN2CCCC[C@H]12,> 100
3,COc1ccc(-c2nc3cc(C(F)(F)F)ccc3n2C[C@@H]2CCCN3CCCC[C@H]23)cc1,> 100
4,CCCCn1c(-c2ccc(OC)cc2)nc2cc(C(F)(F)F)ccc21,> 100
5,COCCn1c(-c2ccc(OC)cc2)nc2cc(C(F)(F)F)ccc21,> 100
6,CC(CC(=O)O)n1c(-c2ccccc2)nc2ccccc21 (centres undefined),> 100

# System: Human immunodeficiency virus 1
# Assay: Antiviral activity against HIV1 infected in human MT4 cells assessed as inhibition of virus-induced cytopathogenicity after 4 days by MTT assay
# Format: functional, organism-based
# Conditions: Human immunodeficiency virus 1, MT4, 96 h
# In short: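 MT-4 cells (1 × 10^4/well in RPMI) were infected acutely with HIV-1 IIIB, 100 CCID50 (m.o.i. 0.01), with serial dilutions from 100 µM, 1:5. After 4 days at 37 °C, protection from virus-induced cytopathogenicity was read by MTT. EC50 came from linear regression against untreated controls.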
row,SMILES,EC50 [µM]
1,FC(F)(F)c1ccc2c(c1)nc(-c1ccccc1)n2C[C@@H]1CCCN2CCCC[C@H]12,> 100
2,Fc1cccc(F)c1-c1nc2cc(C(F)(F)F)ccc2n1C[C@@H]1CCCN2CCCC[C@H]12,> 100
3,COc1ccc(-c2nc3cc(C(F)(F)F)ccc3n2C[C@@H]2CCCN3CCCC[C@H]23)cc1,> 100
4,CCCCn1c(-c2ccc(OC)cc2)nc2cc(C(F)(F)F)ccc21,> 100
5,COCCn1c(-c2ccc(OC)cc2)nc2cc(C(F)(F)F)ccc21,> 100
6,CC(CC(=O)O)n1c(-c2ccccc2)nc2ccccc21 (centres undefined),> 100

# System: not listed separately
# Assay: Cytotoxicity against mock-infected african green monkey Vero 76 cells after 48 to 96 hrs by MTT assay
# Format: cell-based
# Conditions: chlorocebus sabaeus, mock-infected Vero 76 cells
row,SMILES,CC50 [µM]
1,FC(F)(F)c1ccc2c(c1)nc(-c1ccccc1)n2C[C@@H]1CCCN2CCCC[C@H]12,90
2,Fc1cccc(F)c1-c1nc2cc(C(F)(F)F)ccc2n1C[C@@H]1CCCN2CCCC[C@H]12,≥ 100
3,COc1ccc(-c2nc3cc(C(F)(F)F)ccc3n2C[C@@H]2CCCN3CCCC[C@H]23)cc1,75
4,CCCCn1c(-c2ccc(OC)cc2)nc2cc(C(F)(F)F)ccc21,80
5,COCCn1c(-c2ccc(OC)cc2)nc2cc(C(F)(F)F)ccc21,> 100
6,CC(CC(=O)O)n1c(-c2ccccc2)nc2ccccc21 (centres undefined),> 100
